For data set [1], the target named is T1, Integrin alpha-V/beta-3 (Homo sapiens, UniProt P05106+P06756). The data set can be described thus: Binding affinity for non-peptide Vitronectin receptor (alpha V beta 3). It is filed as protein-complex assay. The gist of the method:
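Competitive binding to human αvβ3, with 3H-SK&F 107260 as the displaced radioligand. Ki is the mean of two to three separate experiments.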

In data set [2] the target is Integrin alpha-IIb/beta-3 (Homo sapiens, UniProt P05106+P08514). The data set can be described thus: Binding affinity for alpha IIb beta3 integrin. It is filed as protein-complex assay. The essentials: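 Competitive binding to human αIIbβ3, with 3H-SK&F 107260 as the displaced ligand. Ki is the mean of two to three separate experiments.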
Sequence of Integrin alpha-IIb/beta-3 (P05106 27-788 limits assumed): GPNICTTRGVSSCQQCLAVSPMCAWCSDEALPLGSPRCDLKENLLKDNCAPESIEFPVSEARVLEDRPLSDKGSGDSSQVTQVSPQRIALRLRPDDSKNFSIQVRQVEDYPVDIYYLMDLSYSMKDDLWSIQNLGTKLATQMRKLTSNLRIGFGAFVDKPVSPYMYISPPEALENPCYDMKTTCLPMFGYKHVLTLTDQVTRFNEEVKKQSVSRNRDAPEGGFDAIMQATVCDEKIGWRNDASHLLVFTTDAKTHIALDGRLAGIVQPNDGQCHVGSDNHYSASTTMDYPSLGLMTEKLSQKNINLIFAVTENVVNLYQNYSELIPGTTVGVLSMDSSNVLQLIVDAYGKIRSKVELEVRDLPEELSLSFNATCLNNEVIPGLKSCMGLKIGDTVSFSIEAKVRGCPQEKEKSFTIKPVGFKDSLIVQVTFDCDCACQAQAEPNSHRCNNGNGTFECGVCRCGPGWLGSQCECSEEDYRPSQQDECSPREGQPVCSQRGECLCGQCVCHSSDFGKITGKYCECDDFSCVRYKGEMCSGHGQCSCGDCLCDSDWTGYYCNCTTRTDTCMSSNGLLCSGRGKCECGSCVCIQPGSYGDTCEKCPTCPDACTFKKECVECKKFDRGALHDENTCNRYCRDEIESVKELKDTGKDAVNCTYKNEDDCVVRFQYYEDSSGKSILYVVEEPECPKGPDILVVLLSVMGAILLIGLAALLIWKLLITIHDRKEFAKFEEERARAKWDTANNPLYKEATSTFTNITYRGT
Sequence of Integrin alpha-IIb/beta-3 (P08514 32-887 limits assumed): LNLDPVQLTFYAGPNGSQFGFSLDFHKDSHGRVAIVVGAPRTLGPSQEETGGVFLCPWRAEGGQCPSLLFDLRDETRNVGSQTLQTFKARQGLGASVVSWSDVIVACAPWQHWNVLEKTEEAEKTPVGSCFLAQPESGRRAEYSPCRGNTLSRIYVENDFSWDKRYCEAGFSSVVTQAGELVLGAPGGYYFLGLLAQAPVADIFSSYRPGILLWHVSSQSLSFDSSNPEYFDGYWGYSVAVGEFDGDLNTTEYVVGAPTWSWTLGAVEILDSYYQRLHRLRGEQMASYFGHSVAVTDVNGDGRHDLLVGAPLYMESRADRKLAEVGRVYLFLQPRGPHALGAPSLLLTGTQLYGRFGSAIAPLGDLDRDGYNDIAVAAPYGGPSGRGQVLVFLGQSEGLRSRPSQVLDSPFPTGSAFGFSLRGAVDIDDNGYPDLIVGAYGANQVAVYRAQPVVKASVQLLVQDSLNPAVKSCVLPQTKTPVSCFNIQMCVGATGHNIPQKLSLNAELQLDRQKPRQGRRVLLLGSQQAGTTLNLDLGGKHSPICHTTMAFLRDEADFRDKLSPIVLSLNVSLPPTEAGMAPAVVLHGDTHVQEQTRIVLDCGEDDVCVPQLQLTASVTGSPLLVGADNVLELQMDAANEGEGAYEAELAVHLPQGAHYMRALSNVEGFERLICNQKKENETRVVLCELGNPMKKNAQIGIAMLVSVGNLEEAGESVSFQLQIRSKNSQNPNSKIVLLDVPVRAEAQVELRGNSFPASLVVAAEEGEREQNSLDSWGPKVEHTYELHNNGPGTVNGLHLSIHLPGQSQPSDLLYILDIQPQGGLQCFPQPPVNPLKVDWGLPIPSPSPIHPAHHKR
Sequence of Integrin alpha-IIb/beta-3 (P08514 891-1039 limits assumed): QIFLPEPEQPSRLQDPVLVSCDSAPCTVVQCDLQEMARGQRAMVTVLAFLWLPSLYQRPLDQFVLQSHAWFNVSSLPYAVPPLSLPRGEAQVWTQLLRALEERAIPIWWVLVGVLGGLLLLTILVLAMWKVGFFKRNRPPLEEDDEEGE
The target in data set [3] is T1, Integrin alpha-V/beta-3. The data set can be described thus: Inhibition of HEK 293 cell adhesion to vitronectin by alpha V beta 3. Type of data set: cell-based, HEK293. The gist of the method:
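Cell-based αvβ3 affinity. HEK 293 cells transfected with human αvβ3 were tested for inhibition of adhesion of purified human vitronectin. IC50 is the mean of two experiments run in triplicate with an internal standard.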

Data set [4] can be described thus: Plasma clearance of the compound. Type of data set: ADME, organism-based. Particulars: rat. The gist of the method:
(§1)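 Rat pharmacokinetics from plasma concentration–time data in two to three separate animals, by non-compartmental analysis. Oral bioavailability was taken from dose-normalized i.v. and p.o. AUC values.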

For data set [5], the species on record is Homo sapiens. The data set can be described thus: In vitro inhibitory activity determined by human osteoclast resorption assay. Type of data set: functional.
A short description of data set [6]: Oral bioavailability in rat. It is filed as ADME, organism-based. Particulars: in vivo. The gist of the method:
as §1

A further data set relates to Rattus norvegicus. The experiment in a line: In vivo inhibitory activity against bone resorption of calcium response determined in thyroidparathyroidectomized rat model at 2.53 mg/kg/hr after 6 hr. Type of data set: functional. The gist of the method: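 Thyroparathyroidectomized rats received compound by continuous i.v. infusion at 2.53 mg/kg/hr. Inhibition of the calcemic response was read after 6 hr.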

Data set [7] can be described thus: Half-life was determined. It is filed as ADME, organism-based. Particulars: rat, in vivo. The essentials:
as §1

The species named for data set [8] is Homo sapiens. The experiment in a line: In vitro inhibitory activity against human platelet aggregation. Type of data set: functional. The gist of the method:
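Inhibition of ADP-induced aggregation in human platelet-rich plasma.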

Data set [9] has as its target Integrin alpha-5/beta-1 (Homo sapiens). The data set can be described thus: Binding affinity for alpha 5 beta 1 receptor.
The next data set addresses Integrin alpha-V/beta-5 (Homo sapiens, UniProt P06756+P18084). The data set can be described thus: Binding affinity for integrin alpha V beta 5 receptor. Type of data set: protein-complex assay.

In general, Ki refers to a dissociation constant, usually derived from enzyme kinetics or from competition with a known ligand. Low values mean a stronger hold on the target, high ones a looser hold on the target. As a reminder, the IC50 is the concentration at which inhibition is half-maximal. Low readings indicate greater potency in that assay, high ones weaker potency in that assay. The term clearance denotes the rate of elimination divided by the concentration. Higher therefore signals a high capacity for elimination. The bioavailability is dose-corrected exposure relative to a reference, in per cent. Higher therefore signals much systemic uptake. The inhibition in vivo is how much of the control response was suppressed. As usually defined, the half-life is the time needed for the level to fall by half in the phase considered. High values mean slow loss, low ones fast loss.

The structures appear in SMILES notation.

T1 sequence (P05106 27-788 limits assumed): as the sequence (P05106 27-788 limits assumed) above
T1 sequence (P06756 31-889 limits assumed): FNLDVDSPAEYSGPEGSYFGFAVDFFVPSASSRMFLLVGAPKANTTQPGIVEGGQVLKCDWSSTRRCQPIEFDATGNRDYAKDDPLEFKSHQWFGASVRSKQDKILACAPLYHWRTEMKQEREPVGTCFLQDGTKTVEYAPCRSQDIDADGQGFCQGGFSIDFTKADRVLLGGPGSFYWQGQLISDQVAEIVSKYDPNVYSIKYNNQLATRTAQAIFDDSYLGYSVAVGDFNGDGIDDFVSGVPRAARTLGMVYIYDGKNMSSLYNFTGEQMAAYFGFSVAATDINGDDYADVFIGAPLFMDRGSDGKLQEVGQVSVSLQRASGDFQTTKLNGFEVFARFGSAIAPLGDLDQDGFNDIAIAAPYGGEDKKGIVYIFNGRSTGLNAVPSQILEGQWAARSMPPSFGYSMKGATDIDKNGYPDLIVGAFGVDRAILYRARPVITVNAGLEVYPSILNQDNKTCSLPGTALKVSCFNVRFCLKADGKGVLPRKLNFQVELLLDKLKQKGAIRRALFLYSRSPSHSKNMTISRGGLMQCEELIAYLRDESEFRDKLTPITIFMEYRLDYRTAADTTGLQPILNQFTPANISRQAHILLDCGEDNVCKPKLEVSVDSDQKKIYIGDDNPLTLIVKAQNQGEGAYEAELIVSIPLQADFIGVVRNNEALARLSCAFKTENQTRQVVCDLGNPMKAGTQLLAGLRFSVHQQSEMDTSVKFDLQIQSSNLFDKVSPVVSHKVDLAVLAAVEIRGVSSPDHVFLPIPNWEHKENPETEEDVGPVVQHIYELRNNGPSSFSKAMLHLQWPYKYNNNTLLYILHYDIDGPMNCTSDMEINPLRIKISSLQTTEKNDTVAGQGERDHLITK
T1 sequence (P06756 891-1048 limits assumed): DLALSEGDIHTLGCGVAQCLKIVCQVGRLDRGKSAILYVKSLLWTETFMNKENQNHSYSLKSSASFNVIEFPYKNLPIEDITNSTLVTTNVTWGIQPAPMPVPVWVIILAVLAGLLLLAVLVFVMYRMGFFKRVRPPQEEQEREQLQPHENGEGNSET
Sequence of Integrin alpha-V/beta-5 (P06756 31-889 limits assumed): as the sequence (P06756 31-889 limits assumed) above
Sequence of Integrin alpha-V/beta-5 (P06756 891-1048 limits assumed): as the sequence (P06756 891-1048 limits assumed) above
Sequence of Integrin alpha-V/beta-5 (P18084 24-799 limits assumed): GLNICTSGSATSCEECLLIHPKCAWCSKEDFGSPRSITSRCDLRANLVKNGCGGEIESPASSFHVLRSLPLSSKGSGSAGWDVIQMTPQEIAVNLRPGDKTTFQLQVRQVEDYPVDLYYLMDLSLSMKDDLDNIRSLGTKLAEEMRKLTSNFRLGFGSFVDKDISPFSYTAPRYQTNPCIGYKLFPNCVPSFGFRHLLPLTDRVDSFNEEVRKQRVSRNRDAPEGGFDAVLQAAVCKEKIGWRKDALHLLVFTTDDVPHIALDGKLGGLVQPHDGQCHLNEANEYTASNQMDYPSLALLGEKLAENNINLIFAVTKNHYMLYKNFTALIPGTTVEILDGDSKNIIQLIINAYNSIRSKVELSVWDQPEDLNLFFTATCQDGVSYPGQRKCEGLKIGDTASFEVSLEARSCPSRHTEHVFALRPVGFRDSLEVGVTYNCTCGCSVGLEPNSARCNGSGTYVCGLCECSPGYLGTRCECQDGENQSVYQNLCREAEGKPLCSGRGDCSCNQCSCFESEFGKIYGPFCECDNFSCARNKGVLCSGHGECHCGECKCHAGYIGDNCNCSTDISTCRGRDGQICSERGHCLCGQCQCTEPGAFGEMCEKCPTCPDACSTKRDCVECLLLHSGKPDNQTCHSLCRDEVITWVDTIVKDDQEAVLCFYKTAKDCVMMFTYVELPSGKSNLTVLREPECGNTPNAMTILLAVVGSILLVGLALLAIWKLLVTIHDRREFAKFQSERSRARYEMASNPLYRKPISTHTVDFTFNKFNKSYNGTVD

Regarding `O=C(O)CC1Cc2ccc(OCCCNc3ccccn3)cc2Cc2ccccc21` (stereo not given), the inhibitory constant (Ki) on Integrin alpha-V/beta-3 [1] was determined as 8 nM; in data set [2] it was 30000 nM. Besides, on Integrin alpha-V/beta-3 [3], the IC50 worked out at 65 nM.

For the compound `CN(Cc1nc2ccccc2[nH]1)C(=O)c1ccc2c(c1)Cc1ccccc1C(CC(=O)O)C2` (stereo not given), the values for the Ki (at Integrin alpha-V/beta-3 [1]; in data set [2]) were 23 nM and more than 50000 nM, respectively. In addition, 1800 nM corresponded to half-maximal inhibition against Integrin alpha-V/beta-3 [3] (IC50).

At Integrin alpha-V/beta-3 [1], `O=C(O)C[C@H]1Cc2ccc(OCCCNc3ccccn3)cc2Cc2ccccc21` came in with a Ki of 550 nM.

As for `O=C(O)C[C@@H]1Cc2ccc(OCCCNc3ccccn3)cc2Cc2ccccc21`, the clearance in [4] was 3 mL/min/kg. In addition, the IC50 in the data set filed under Homo sapiens [5] was 48 nM; in the data set filed under Homo sapiens [8] it was more than 200000 nM; against Integrin alpha-V/beta-3 [3], 60 nM. In addition, the bioavailability in [6] stood at 100%. For the same compound, in the data set on Rattus norvegicus, the inhibition in vivo at 2.53 mg/kg/hr stood at 85%. In data set [7], the half-life was 3.02 h. In addition, the Ki in [9] stood at 18000 nM; at Integrin alpha-V/beta-3 [1], 4 nM; at Integrin alpha-V/beta-5, 1.3 nM; in data set [2] it was 9000 nM.

As to `CN(Cc1nc2ccccc2[nH]1)C(=O)c1ccc2c(c1)CN(C)C(=O)[C@H](CC(=O)O)N2`, the bioavailability in [6] was 3%. For the same compound, the half-life in [7] amounted to 0.15 h.

(Values after ChEMBL document CHEMBL1131769, “Orally bioavailable nonpeptide vitronectin receptor antagonists with efficacy in an osteoporosis model” (Bioorg Med Chem Lett, 1999).)
